Reference: ChEMBL document CHEMBL3244406, “11,12-Secoprostaglandins. 5. 8-Acetyl- or 8-(1-hydroxyethyl)-12-hydroxy-13-aryloxytridecanoic acids and sulfonamide isosteres as inhibitors of platelet aggregation” (1978)
The source made the active and inactive calls. The calls are words filed in the database; no cut-off is given here.

Columns and labels:
Platelet [1] = assay: Inhibition of bovine collagen-induced platelet aggregation isolated from po treated Hartley guinea pig after 1 hr treatment; format: functional; settings: Cavia porcellus
Outline: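 Male Hartley guinea pigs (0.6-1.1 kg) dosed orally, suspended in 5 ml/kg EtOH-H2O Emulphor, three animals at each of three doses plus vehicle controls. Cardiac-puncture blood taken 1 h later, pooled per group, PRP spun at 200g for 10 min, platelets matched with PPP.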

[2] = (§1) Induction of prostaglandin-like activity in CD-1 mouse ovary assessed as fold increase in [14C]-cAMP formation using ATP-[14C] substrate at 100 ug/ml after 30 mins incubation by PG assay; format: functional, Female gonad
[3] = (§2) Induction of prostaglandin-like activity in CD-1 mouse ovary assessed as fold increase in [14C]-cAMP formation using ATP-[14C] substrate at 25 ug/ml after 30 mins incubation by PG assay; format: functional, Female gonad
Mus musculus [4] = species on record: Mus musculus; assay: (§3) Induction of prostaglandin-like activity in CD-1 mouse ovary assessed as fold increase in [14C]-cAMP formation using ATP-[14C] substrate at 10 ug/ml after 30 mins incubation by PG assay; format: functional; settings: Female gonad
Mus musculus [5] = species on record: Mus musculus; assay: as §1; format: functional; settings: Female gonad
Mus musculus [6] = species on record: Mus musculus; assay: as §2; format: functional; settings: Female gonad
[7] = as §3; format: functional, Female gonad
Platelet [8] = assay: Inhibition of bovine collagen-induced platelet aggregation isolated from ip treated Hartley guinea pig after 1 hr treatment; format: functional; settings: Cavia porcellus

Compound | ED50 (Platelet [1]) | fold change (FC) [2] | fold change (FC) [3] | Activity (Mus musculus [4]) | Activity (Mus musculus [5]) | Activity (Mus musculus [6]) | fold change (FC) [7] | ED50 (Platelet [8])
COc1ccc(OCC(O)CCCN(CCCCCCC(=O)O)S(C)(=O)=O)cc1 (configuration not stated) | > 10 mg/kg | 16 | 3 | inactive |  |  |  | 
CS(=O)(=O)N(C/C=C\CCCC(=O)O)C/C=C/C(O)COc1cccc(C(F)(F)F)c1 (configuration not stated) | 5 mg/kg |  |  |  | inactive | inactive |  | 
CCCCCC(O)CCCC(CCCCCCC(=O)O)C(C)=O (mixture of isomers) | 6.5 mg/kg | 23 | 14 |  |  |  | 11 | 
CS(=O)(=O)N(C/C=C\CCCC(=O)O)C/C=C/C(O)COc1ccc(F)cc1 (configuration not stated) | 0.01 mg/kg | 11 | 4 |  |  |  | 2 | 
CC(=O)C(C/C=C\CCCC(=O)O)CCCC(O)COc1ccc(F)cc1 (configuration not stated) | 0.09 mg/kg | 2 |  |  |  | inactive |  | 
CS(=O)(=O)N(CCCCCCC(=O)O)CCCC(O)CSc1ccc(F)cc1 (configuration not stated) | 6 mg/kg | 18 | 14 |  |  |  | 6 | 
CC(=O)C(CCCCCCC(=O)O)CCCC(O)COc1ccc(F)cc1 (configuration not stated) | 0.5 mg/kg | 4 |  |  |  | inactive |  | 
CS(=O)(=O)N(CCCCCCC(=O)O)CCCC(O)COc1ccc(Cl)cc1 (configuration not stated) | 10 mg/kg | 31 | 21 |  |  |  | 8 | 
CC(O)C(CCCCCCC(=O)O)CCCC(O)COc1ccc(C(F)(F)F)cc1 (configuration not stated) | 1 mg/kg |  |  |  | inactive | inactive |  | 
CS(=O)(=O)N(CCCCCCC(=O)O)CCCC(O)COc1ccccc1F (configuration not stated) | 0.15 mg/kg |  |  |  | inactive | inactive |  | 
CC(=O)C(CCCCCCC(=O)O)CCCC(O)COc1ccccc1OCc1ccccc1 (configuration not stated) | > 10 mg/kg |  |  |  | inactive | inactive |  | 
CC(O)C(CCCCCCC(=O)O)CCCC(O)COc1ccccc1F (configuration not stated) | 7.5 mg/kg |  |  |  | inactive | inactive |  | 
CS(=O)(=O)N(CCCCCCC(=O)O)CCCC(O)COc1ccc(F)cc1 (configuration not stated) | 0.04 mg/kg | 11 | 7 |  |  |  | 2 | 
CS(=O)(=O)N(CCCCCCC(=O)O)CCCC(O)COc1cccc(Cl)c1 (configuration not stated) | 1 mg/kg | 5 |  |  |  | inactive |  | 
CC(O)C(C/C=C\CCCC(=O)O)CCCC(O)COc1ccc(F)cc1 (configuration not stated) | 0.12 mg/kg | 3 |  |  |  | inactive |  | 
CCCCC[C@H](O)/C=C/[C@H]1[C@H](O)CC(=O)[C@@H]1CCCCCCC(=O)O [ALPROSTADIL] |  |  |  |  |  |  | 60 | 0.02 mg/kg
CC(=O)C(CCCCCCC(=O)O)CCCC(O)COc1ccccc1O (configuration not stated) | 5 mg/kg |  |  |  | inactive | inactive |  | 
CCCCCC(O)CCCN(CCCCCCC(=O)O)S(C)(=O)=O (racemic) | 6 mg/kg | 61 | 56 |  |  |  | 40 | 
CS(=O)(=O)N(CCCCCCC(=O)O)CCCC(O)COc1ccccc1 (configuration not stated) | 1 mg/kg | 3 |  |  |  | inactive |  | 
CC(=O)C(CCCCCCC(=O)O)CCCC(O)COc1cccc(C(F)(F)F)c1 (configuration not stated) | > 10 mg/kg |  |  |  | inactive | inactive |  | 
CC(O)C(CCCCCCC(=O)O)CCCC(O)COc1cccc(Cl)c1 (configuration not stated) | 7.5 mg/kg | 2 |  |  |  | inactive |  | 
CC(O)C(CC#CCCCC(=O)O)CCCC(O)COc1ccc(F)cc1 (configuration not stated) | 0.04 mg/kg | 2 |  |  |  | inactive |  | 
CC(=O)C(CCCCCCC(=O)O)CCCC(O)COc1ccc(C(C)(C)C)cc1 (configuration not stated) | 10 mg/kg |  |  |  | inactive | inactive |  | 
CS(=O)(=O)N(CCCCCCC(=O)O)CCCC(O)CS(=O)(=O)c1ccc(F)cc1 (configuration not stated) | > 10 mg/kg | 3 |  |  |  | inactive |  | 
CC(=O)Oc1ccccc1C(=O)O [ASPIRIN] | 4.5 mg/kg |  |  |  |  |  |  | 
CS(=O)(=O)N(CCCCCCC(=O)O)CCCC(O)COc1cccc(F)c1 (configuration not stated) | 1 mg/kg | 4 | 2 |  |  |  |  | 
CC(=O)C(CC#CCCCC(=O)O)CCCC(O)COc1ccc(F)cc1 (configuration not stated) | 0.25 mg/kg |  |  |  | inactive | inactive |  | 
Cc1ccc(OCC(O)CCCN(CCCCCCC(=O)O)S(C)(=O)=O)cc1 (configuration not stated) | 5 mg/kg | 16 | 11 |  |  |  | 4 | 
CC(O)C(CCCCCCC(=O)O)CCCC(O)COc1ccc(F)cc1 (configuration not stated) | 1 mg/kg | 3 |  |  |  | inactive |  | 
